In ChEMBL document CHEMBL2163328, “Inhibition of TNF-α-Induced Inflammation by andrographolide via down-regulation of the PI3K/Akt signaling pathway” (J Nat Prod, 2011):
Active and inactive are the calls of the source. No cut-off for these calls is given here.

Tests used:
HUVEC [1] = assay: Inhibition of TNFalpha-stimulated ICAM-1 mRNA expression in HUVEC at 10 to 25 uM pretreated for 16 hrs before TNFalpha challenge measured after 6 hrs by RT-PCR analysis; type: functional, cell-based; conditions: Homo sapiens
Method in brief: (§1)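 HUVEC pretreated 16 h, then TNF-α 1 ng/mL for 6 h. Total RNA isolated with TRIzol; 4 μg reverse-transcribed with M-MLV RT and oligo(dT). ICAM-1 amplified for 32 cycles (94 °C 1 min, 55 °C 1 min, 72 °C 2 min) after 95 °C for 5 min. Normalized to GAPDH; products resolved on 1% agarose and quantified by densitometry.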

HUVEC [2] = assay: Inhibition of TNFalpha-stimulated DNA binding activity of NFkappaB in HUVEC at 10 to 25 uM pretreated for 16 hrs before TNFalpha challenge measured after 30 mins by EMSA; type: cell-based; conditions: Homo sapiens
Method in brief: (§2)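 EMSA: nuclear extracts prepared by hypotonic then hypertonic (400 mM KCl) extraction. 2 μg nuclear protein incubated with biotin-labeled NF-κB probe and poly(dI-dC) at room temperature for 30 min. Complexes separated on 6% TBE-PAGE, transferred to nylon and detected with streptavidin-HRP. Specificity checked with 100-fold excess unlabeled and mutant oligonucleotides.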

HUVEC [3] = assay: Inhibition of TNFalpha-stimulated human ICAM-1 promoter activity expressed in HUVEC assessed as […] activity at 10 to 25 uM pretreated for 30 mins before TNFalpha challenge measured after 5 hrs by luciferase reporter gene assay; type: functional, cell-based
Method in brief: (§3)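 HUVEC transiently transfected by nanofection with human ICAM-1 promoter-luciferase (pIC339) plus pSV-β-galactosidase for 4 h. Pretreated 30 min, then TNF-α 1 ng/mL for 5 h. Luciferase activity measured in lysate supernatants and normalized to β-galactosidase activity for transfection efficiency. Three independent experiments.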

[4] = target: RAC-alpha serine/threonine-protein kinase (Homo sapiens) (UniProt P31749); assay: Induction of Akt1 phosphorylation at Ser473 expressed in HUVEC by Western blot analysis; type: cell-based
HUVEC [5] = assay: Toxicity assessed as induction of HUVEC adhesion to BCECF-AM-labeled human HL60 cells by fluorescence assay; type: cell-based
Method in brief: (§4)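 HUVEC grown to 80% confluence, pretreated 16 h, then TNF-α 1 ng/mL for 6 h. Co-incubated with 4 × 10^5 BCECF-AM-labeled HL-60 cells per well, 37 °C, 30 min. Nonadherent cells removed by inverted centrifugation at 100g for 5 min. Bound cells lysed in 1% SDS; fluorescence read at ex 490/em 520 nm and converted to adherent cells/well by standard curve. Three independent experiments.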

HUVEC [6] = assay: Induction of NFkappaB activation in HUVEC by EMSA; type: cell-based; conditions: Homo sapiens; method in brief: as §2
[7] = target: RAC-alpha serine/threonine-protein kinase (Homo sapiens) (UniProt P31749); assay: Inhibition of TNFalpha-stimulated Akt1 phosphorylation at Ser473 in HUVEC at 20 uM pretreated for 16 hrs before TNFalpha challenge measured after 15 mins by Western blot analysis
[8] = Cytotoxicity against TNFalpha-stimulated HUVEC assessed as cell viability at 20 uM pretreated for 16 hrs before TNFalpha challenge measured after 6 hrs by MTT assay (reference value: 103.8 +/- 6.1%); type: cell-based; conditions: human, TNFalpha-stimulated HUVEC cells; read-out: Activity
HUVEC [9] = assay: Inhibition of TNFalpha-stimulated HUVEC adhesion to BCECF-AM-labeled human HL60 cells at 20 uM pretreated for 16 hrs before TNFalpha challenge measured after 6 hrs by fluorescence assay; type: functional; method in brief: as §4
HUVEC [10] = assay: Inhibition of TNFalpha-stimulated DNA binding activity of NFkappaB in HUVEC at 5 to 20 uM pretreated for 16 hrs before TNFalpha challenge measured after 30 mins by EMSA; type: cell-based; conditions: Homo sapiens; method in brief: as §2
[11] = target: RAC-alpha serine/threonine-protein kinase (Homo sapiens) (UniProt P31749); assay: Inhibition of activated Akt1 phosphorylation at Ser473 expressed in HUVEC transfected with activated AKT1 assessed as pAKT level at 10 uM after 16 hrs by Western blot analysis (reference value: 272%); type: cell-based; parameters: scale not given: the % may be the effect or the level left
[12] = target: RAC-alpha serine/threonine-protein kinase (Homo sapiens) (UniProt P31749); assay: Inhibition of TNFalpha-stimulated ICAM-1 expression in HUVEC transfected with activated AKT1 assessed as ICAM1 level at 10 uM incubated for 16 hrs by Western blot (reference value: 249%); type: cell-based; parameters: scale not given: the % may be the effect or the level left
[13] = target: RAC-alpha serine/threonine-protein kinase (Homo sapiens) (UniProt P31749); assay: Inhibition of TNFalpha-stimulated Akt1 phosphorylation at Ser473 assessed as pAKT level in HUVEC at 10 uM pretreated for 16 hrs before TNFalpha challenge measured after 6 hrs by Western blot analysis (reference value: 249%); parameters: scale not given: the % may be the effect or the level left
[14] = target: Transcription factor p65 (Homo sapiens) (UniProt Q04206); assay: Inhibition of TNFalpha-stimulated NFkappaB activation in HUVEC assessed as reduction of nuclear p65 level at 20 uM pretreated for 16 hrs before TNFalpha challenge measured after 30 mins by […]
HUVEC [15] = assay: Inhibition of TNFalpha-stimulated human ICAM-1 promoter activity expressed in HUVEC assessed as […] activity at 20 uM pretreated for 30 mins before TNFalpha challenge measured after 5 hrs by luciferase reporter gene assay; type: functional, cell-based; method in brief: as §3
HUVEC [16] = assay: Inhibition of TNFalpha-stimulated total ICAM-1 expression in HUVEC at 5 to 20 uM pretreated for 16 hrs before TNFalpha challenge measured after 6 hrs by Western blot analysis; type: functional, cell-based; conditions: Homo sapiens
Method in brief: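 HUVEC pretreated 16 h, then TNF-α 1 ng/mL for 6 h. Lysed in Tris/EDTA/PMSF/aprotinin buffer at pH 7.4; equal protein run on SDS-PAGE and transferred to PVDF. Blocked in 5% milk at 4 °C overnight, probed with anti-ICAM-1 and HRP secondary. ECL detection with densitometric quantitation. Means ± SD, n = 3.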

HUVEC [17] = assay: Inhibition of TNFalpha-stimulated ICAM-1 mRNA expression in HUVEC at 20 uM pretreated for 16 hrs before TNFalpha challenge measured after 6 hrs by RT-PCR analysis; type: functional, cell-based; conditions: Homo sapiens; method in brief: as §1
[18] = Cytotoxicity against TNFalpha-stimulated HUVEC assessed as cell viability at 10 uM pretreated for 16 hrs before TNFalpha challenge measured after 6 hrs by MTT assay (reference value: 103.8 +/- 6.1%); type: cell-based; conditions: human, TNFalpha-stimulated HUVEC cells; read-out: Activity
HUVEC [19] = assay: Toxicity in HUVEC assessed as induction of ICAM-1 expression at 5 to 20 uM measured after 6 hrs by Western blot analysis; type: cell-based; conditions: human
HUVEC [20] = assay: Inhibition of TNFalpha-stimulated NFkappaB activation in HUVEC assessed as reduction of IkappaB degradation at 20 uM pretreated for 16 hrs before TNFalpha challenge measured after 30 mins by […]; type: cell-based; conditions: Homo sapiens
[21] = target: RAC-alpha serine/threonine-protein kinase (Homo sapiens) (UniProt P31749); assay: Inhibition of TNFalpha-stimulated AKT1-mediated ICAM-1 expression in HUVEC assessed as ICAM1 level at 10 uM pretreated for 16 hrs before TNFalpha challenge measured after 6 hrs by Western blot analysis (reference value: 345%); type: cell-based; parameters: scale not given: the % may be the effect or the level left
[22] = Cytotoxicity against TNFalpha-stimulated HUVEC assessed as cell viability at 5 uM pretreated for 16 hrs before TNFalpha challenge measured after 6 hrs by MTT assay (reference value: 103.8 +/- 6.1%); type: cell-based; conditions: human, TNFalpha-stimulated HUVEC cells; read-out: Activity
HUVEC [23] = assay: Inhibition of TNFalpha-stimulated cell surface ICAM-1 expression in HUVEC at 5 to 20 uM pretreated for 16 hrs before TNFalpha challenge measured after 6 hrs by flow cytometry; type: functional, cell-based; conditions: Homo sapiens
Method in brief: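 Cell-surface ICAM-1 by flow cytometry. HUVEC pretreated 16 h, then TNF-α 1 ng/mL for 6 h. Cells detached with trypsin and stained with FITC anti-ICAM-1 at 4 °C for 45 min in the dark. Washed three times in cold PBS before analysis. Three independent experiments.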

Sequence of RAC-alpha serine/threonine-protein kinase (Homo sapiens) (P31749 whole entry): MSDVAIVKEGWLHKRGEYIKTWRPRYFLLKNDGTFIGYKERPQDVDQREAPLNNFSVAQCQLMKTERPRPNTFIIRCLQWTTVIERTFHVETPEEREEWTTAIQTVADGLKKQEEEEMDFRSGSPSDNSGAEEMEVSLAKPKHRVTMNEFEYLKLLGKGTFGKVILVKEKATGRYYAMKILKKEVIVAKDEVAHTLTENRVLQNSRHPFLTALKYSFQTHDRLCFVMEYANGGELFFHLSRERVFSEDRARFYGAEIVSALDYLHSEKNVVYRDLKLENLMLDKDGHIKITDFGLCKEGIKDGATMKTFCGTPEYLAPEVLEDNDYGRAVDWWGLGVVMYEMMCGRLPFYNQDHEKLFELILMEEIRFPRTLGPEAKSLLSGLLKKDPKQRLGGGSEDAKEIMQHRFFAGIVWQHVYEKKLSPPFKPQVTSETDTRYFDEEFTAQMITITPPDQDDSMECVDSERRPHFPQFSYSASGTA
Sequence of Transcription factor p65 (Homo sapiens) (Q04206 whole entry): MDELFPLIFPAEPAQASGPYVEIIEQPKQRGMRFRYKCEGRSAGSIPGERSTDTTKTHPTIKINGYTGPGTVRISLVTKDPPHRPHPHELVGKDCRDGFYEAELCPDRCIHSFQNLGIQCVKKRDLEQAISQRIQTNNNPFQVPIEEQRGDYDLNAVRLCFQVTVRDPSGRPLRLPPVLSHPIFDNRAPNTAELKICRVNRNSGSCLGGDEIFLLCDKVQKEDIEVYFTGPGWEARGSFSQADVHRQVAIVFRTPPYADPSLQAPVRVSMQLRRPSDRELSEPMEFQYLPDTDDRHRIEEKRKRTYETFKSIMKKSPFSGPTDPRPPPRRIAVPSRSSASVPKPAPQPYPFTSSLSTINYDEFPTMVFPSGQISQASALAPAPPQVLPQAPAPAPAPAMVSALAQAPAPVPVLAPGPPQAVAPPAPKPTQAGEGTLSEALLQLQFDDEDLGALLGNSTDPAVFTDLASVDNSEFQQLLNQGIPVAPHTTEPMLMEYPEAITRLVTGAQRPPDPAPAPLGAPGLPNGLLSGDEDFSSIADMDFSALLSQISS

What does the source list for `O=c1cc(N2CCOCC2)oc2c(-c3ccccc3)cccc12`?
inhibition (HUVEC [1]): Active; inhibition (HUVEC [2]): Active; inhibition (HUVEC [3]): Active

With `C=C1CC[C@@H]2[C@](C)(CO)[C@H](O)CC[C@@]2(C)[C@@H]1C/C=C1/C(=O)OC[C@H]1O` [ANDROGRAPHOLIDE] as the compound, how does the Activity [4] read?
Its Activity is “inactive”.

What about the Activity (HUVEC [5]) of the same compound?
Its Activity is “Non-toxic”.

And the Activity (HUVEC [6])?
Its Activity is “inactive”.

What about the inhibition [7] of the same compound?
Its inhibition is “Active”.

And the viability at 6 h, 20 µM [8]?
The viability at 6 h, 20 µM was 87.5%.

What about the inhibition at 20 µM (HUVEC [9]) of the same compound?
The inhibition at 20 µM was 73%.

And the inhibition (HUVEC [10])?
The inhibition was “Active”.

What about the Activity [11] of the same compound?
The Activity was 111%.

And the Activity [12]?
The Activity was 177%.

What about the Activity [13] of the same compound?
The Activity was 127%.

And the inhibition [14]?
The inhibition was “Active”.

What about the inhibition (HUVEC [15]) of the same compound?
Its inhibition is “Active”.

What about the inhibition (HUVEC [16]) of the same compound?
Its inhibition is “Active”.

And the inhibition (HUVEC [17])?
Its inhibition is “Active”.

What about the viability at 6 h, 10 µM [18] of the same compound?
The viability at 6 h, 10 µM was 94.6%.

What about the Activity (HUVEC [19]) of the same compound?
The Activity was “Non-toxic”.

What about the inhibition (HUVEC [20]) of the same compound?
Its inhibition is “Active”.

And the Activity [21]?
The Activity was 36%.

What about the viability at 6 h, 5 µM [22] of the same compound?
The viability at 6 h, 5 µM was 96.4%.

And the inhibition (HUVEC [23])?
Its inhibition is “Active”.
